Reference: ChEMBL document CHEMBL1135710, “Novel mycophenolic adenine bis(phosphonate) analogues as potential differentiation agents against human leukemia” (J Med Chem, 2002)
Calls of active or inactive are those of the source. The rule behind the calls is not given here.

Tests used:
[1] = target: T1, Inosine-5'-monophosphate dehydrogenase 2 (Homo sapiens, UniProt P12268); assay: Inhibitory activity against human Inosine-5'-monophosphate dehydrogenase 2 (IMPDH type II);NA is not active
Procedure, shortened: (§1)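 Human IMPDH isoforms type I and type II assayed separately. Substrate, cofactor and inhibitor were premixed, and the reaction was started by adding enzyme. Values are reported as Ki.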

[2] = target: T2, Inosine-5'-monophosphate dehydrogenase 1 (Homo sapiens, UniProt P20839); assay: Inhibitory activity against human Inosine-5'-monophosphate dehydrogenase 1 (IMPDH type I);NA is not active; procedure, shortened: as §1
Target sequence in this assay (P20839 2-514 limits assumed): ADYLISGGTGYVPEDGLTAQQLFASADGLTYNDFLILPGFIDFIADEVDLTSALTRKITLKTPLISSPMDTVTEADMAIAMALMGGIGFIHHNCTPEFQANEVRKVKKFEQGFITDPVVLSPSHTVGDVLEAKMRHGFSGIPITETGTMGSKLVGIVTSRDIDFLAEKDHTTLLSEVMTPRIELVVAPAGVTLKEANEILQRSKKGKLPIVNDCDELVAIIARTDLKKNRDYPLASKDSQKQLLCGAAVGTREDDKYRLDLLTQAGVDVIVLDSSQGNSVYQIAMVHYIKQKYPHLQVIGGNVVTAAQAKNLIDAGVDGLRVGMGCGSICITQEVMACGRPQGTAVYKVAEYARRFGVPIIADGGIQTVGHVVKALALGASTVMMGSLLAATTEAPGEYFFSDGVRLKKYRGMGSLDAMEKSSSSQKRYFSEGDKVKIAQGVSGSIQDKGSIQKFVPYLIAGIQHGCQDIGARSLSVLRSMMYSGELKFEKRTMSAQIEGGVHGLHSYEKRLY

K562 [3] = assay: Concentration of the Antiproliferative compound required for the 50% inhibition of Growth against K562 cells; type: functional, cell-based; conditions: Homo sapiens
[4] = target: T2, Inosine-5'-monophosphate dehydrogenase 1; assay: Inhibitory activity against human Inosine-5'-monophosphate dehydrogenase 1 (IMPDH type I); procedure, shortened: as §1
Target sequence in this assay (P20839 whole entry): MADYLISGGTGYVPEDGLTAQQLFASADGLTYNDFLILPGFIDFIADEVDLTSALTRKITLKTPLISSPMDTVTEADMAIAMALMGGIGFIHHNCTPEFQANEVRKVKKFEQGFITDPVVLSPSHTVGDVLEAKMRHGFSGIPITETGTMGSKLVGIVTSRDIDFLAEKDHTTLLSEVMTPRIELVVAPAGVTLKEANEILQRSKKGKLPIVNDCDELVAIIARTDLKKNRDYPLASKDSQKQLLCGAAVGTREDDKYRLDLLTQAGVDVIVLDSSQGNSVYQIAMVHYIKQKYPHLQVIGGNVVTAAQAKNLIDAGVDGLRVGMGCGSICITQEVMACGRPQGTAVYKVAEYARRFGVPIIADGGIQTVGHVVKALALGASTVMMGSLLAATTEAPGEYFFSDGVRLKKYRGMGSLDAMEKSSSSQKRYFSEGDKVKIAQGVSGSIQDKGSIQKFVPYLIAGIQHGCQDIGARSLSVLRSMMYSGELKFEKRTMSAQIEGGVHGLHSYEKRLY

[5] = target: T1, Inosine-5'-monophosphate dehydrogenase 2; assay: Inhibitory activity against human Inosine-5'-monophosphate dehydrogenase 2 (IMPDH type II)
K562 [6] = assay: Compound effect on differentiation of K562 cells, % of benzidine positive cells at 14.3 uM; type: functional, Homo sapiens
K562 [7] = assay: Compound effect on differentiation of K562 cells, % of benzidine positive cells at 1.0 uM; type: functional, Homo sapiens
K562 [8] = assay: Compound effect on differentiation of K562 cells, % of benzidine positive cells at 100 uM; type: functional, Homo sapiens
[9] = target: T1, Inosine-5'-monophosphate dehydrogenase 2; assay: Inhibitory activity against human Inosine-5'-monophosphate dehydrogenase 2 (IMPDH type II); NA is not active; procedure, shortened: as §1
[10] = target: T2, Inosine-5'-monophosphate dehydrogenase 1; assay: Inhibitory activity against human Inosine-5'-monophosphate dehydrogenase 1 (IMPDH type I); NA is not active; procedure, shortened: as §1
Target sequence in this assay (P20839 2-514 limits assumed): as the sequence (P20839 2-514 limits assumed) above

K562 [11] = assay: Compound effect on differentiation of K562 cells, % of benzidine positive cells at 15 uM; type: functional, Homo sapiens
K562 [12] = assay: Antiproliferative activity against K562 cells; type: functional, cell-based, Homo sapiens
K562 [13] = assay: Compound effect on differentiation of K562 cells, % of benzidine positive cells at 1.5 uM; type: functional, Homo sapiens
K562 [14] = assay: Compound effect on differentiation of K562 cells, % of benzidine positive cells at 20 uM; type: functional, Homo sapiens
K562 [15] = assay: Compound effect on differentiation of K562 cells, % of benzidine positive cells at 14 uM; type: functional, Homo sapiens
K562 [16] = assay: Compound effect on differentiation of K562 cells, % of benzidine positive cells at 10 uM; type: functional, Homo sapiens
K562 [17] = assay: Compound effect on differentiation of K562 cells, % of benzidine positive cells at 1.6 uM; type: functional, Homo sapiens

| IC50 (K562 [3]) [µM] | Ki [4] [µM] | Ki [5] [µM] | SMILES | Effect (K562 [7]) [%] | further results |
| --- | --- | --- | --- | --- | --- |
| – | 0.11 | 0.11 | NC(=O)c1csc([C@@H]2O[C@H](COP(=O)(O)CP(=O)(O)OC[C@@H]3O[C@H](n4cnc5c(N)ncnc54)[C@@H](O)[C@H]3O)[C@@H](O)[C@H]2O)n1 | 2.4 | Effect (K562 [6]): 35% |
| 60 | 0.66 | 0.95 | NC(=O)c1cccc(C2OC(COP(=O)(O)CP(=O)(O)OC[C@@H]3OC(n4cnc5c(N)ncnc54)[C@@H](O)[C@H]3O)[C@@H](O)[C@H]2O)c1 (stereo partly specified) | 0.6 | Effect (K562 [11]): 9.5% |
| 43.2 | 0.89 | 0.4 | COc1c(C)c2c(c(O)c1CCOP(=O)(O)CP(=O)(O)O)C(=O)OC2 | 3.3 | Effect (K562 [14]): 67% |
| 1.5 | 0.33 | 0.29 | COc1c(C)c2c(c(O)c1C/C=C(/C)CCCOP(=O)(O)CP(=O)(O)OC[C@@H]1OC(n3cnc4c(N)ncnc43)[C@@H](O)[C@H]1O)C(=O)OC2 (stereo partly specified) | 9 | Effect (K562 [16]): 90% |

Further lines, the molecule ahead of its results:

| SMILES | IC50 (K562 [3]) [µM] | Ki [4] [µM] | Ki [5] [µM] | Effect (K562 [7]) [%] | further results |
| --- | --- | --- | --- | --- | --- |
| NC(=O)c1cccc([C@@H]2O[C@H](CO)[C@@H](O)[C@H]2O)c1 | 1.5 | – | – | – | NA [1]: inactive; NA [2]: inactive |
| COc1c(C)c2c(c(O)c1CCOP(=O)(O)CP(=O)(O)OCCc1c(O)c3c(c(C)c1OC)COC3=O)C(=O)OC2 | 2090 | 2.3 | 0.47 | 0.4 | Effect (K562 [8]): 4.4% |
| NC(=O)c1csc([C@@H]2O[C@H](CO)[C@@H](O)[C@H]2O)n1 [TIAZOFURIN] | – | – | – | 5.3 | NA [9]: inactive; NA [10]: inactive; Effect (K562 [11]): 80% |
| COc1c(C)c2c(c(O)c1C/C=C(\C)CCC(=O)O)C(=O)OC2 [MYCOPHENOLIC ACID] | – | 0.04 | – | – | IC50 (K562 [12]): 0.3 µM |
| COc1c(C)c2c(c(O)c1C/C=C(\C)COP(=O)(O)CP(=O)(O)OC[C@@H]1O[C@H](n3cnc4c(N)ncnc43)[C@@H](O)[C@H]1O)C(=O)OC2 | 0.1 | 0.52 | 0.38 | 63.3 | Effect (K562 [13]): 95% |
| NC(=O)c1csc([C@@H]2O[C@H](COP(=O)(O)C(F)(F)P(=O)(O)OC[C@@H]3O[C@H](n4cnc5c(N)ncnc54)[C@@H](O)[C@H]3O)[C@@H](O)[C@H]2O)n1 | – | 0.3 | 0.3 | 3.4 | Effect (K562 [15]): 48% |
| NC(=O)c1csc([C@H]2O[C@@H](COP(=O)(O)OP(=O)(O)OC[C@H]3O[C@@H](n4cnc5c(N)ncnc54)[C@H](O)[C@@H]3O)[C@H](O)[C@@H]2O)n1 | – | – | – | 2.5 | Effect (K562 [15]): 35% |
| COc1c(C)c2c(c(O)c1CCOP(=O)(O)CP(=O)(O)OC[C@H]1O[C@@H](n3cnc4c(N)ncnc43)[C@H](O)[C@@H]1O)C(=O)OC2 | – | – | – | 40.9 | Effect (K562 [17]): 65.4% |
